Published values collected from several papers.
Lines come from different studies, so protocols differ.
Target: Serine/threonine-protein kinase pim-1 (PIM1, Homo sapiens, UniProt P11309)

With COc1cnc(Nc2cccc(S(N)(=O)=O)c2)nc1N1CCN(c2ccccc2)C(=O)C1 the remaining binding was 100% (binding; competition with immobilised ligand; 1 µM).
O=C(NC[C@@H]1[C@H]2CN(C(=O)OCc3cc(C(F)(F)F)cc(C(F)(F)F)c3)C[C@@H]12)c1ccc2[nH]nnc2c1 gave a remaining binding of 98% (cell-free assay; competition with immobilised ligand; 1 µM).
The remaining binding of O=C(NCC1CCOCC1)c1n[nH]cc1NC(=O)c1c(F)cccc1F is reported as 100% (binding; competition with immobilised ligand; 1 µM).
Nc1ncc2c(n1)-c1c([nH]c3ccc(C#CC4CC4)cc13)CCCC2 has a remaining binding of 73% (binding; competition with immobilised ligand; 1 µM).
Cc1cnn2ncc(-c3ccnc(N(C)C)n3)c2c1 has a remaining binding of 80% (binding; 1 µM).
For Cc1cc(C)c(-n2ccn3nc(-c4cccnc4)cc23)cc1NC(=O)c1cc(C#N)cc(S(F)(F)(F)(F)F)c1, the remaining binding was 92% (cell-free assay; competition with immobilised ligand; 0.1 µM).
The remaining binding of CC1CCCN1c1nccc(-c2cnn3ncccc23)n1 (stereo not shown) is reported as 100% (binding; 1 µM).
COc1ncc2cc3ccccc3nc2c1C#N has a remaining binding of 87% (cell-free assay; competition with immobilised ligand; 5 µM).
For C[C@@H]1CN(c2ccc3ncc(-c4ccc5[nH]nc(C6CC6)c5c4)n3n2)C[C@H](C)O1, the remaining binding was 19% (binding; competition with immobilised ligand; 0.5 µM).
N[C@@H]1CCN(c2nccc(-c3cnn4ncccc34)n2)C1 gave a remaining binding of 100% (binding; 1 µM).
For CC(=O)C1=C(C)N(c2cccc(C(F)(F)F)c2)C(=O)N[C@@H]1c1ccc(C#N)nc1, the remaining binding was 100% (cell-free assay; competition with immobilised ligand; 1 µM).
With C=CC(=O)N1CCC(C(=O)NCC(=O)N2CCN(c3nc(-c4cnc(N)nc4C(F)F)nc(N4CCOCC4)n3)CC2)CC1 the remaining binding was 95% (binding; competition with immobilised ligand; 1 µM).
C[C@@H](c1ccc(-n2cnc3c(N)ncnc32)cc1)N1CCc2nn(C)c(Cc3ccccc3)c2C1=O has a remaining binding of 97% (binding; competition with immobilised ligand; 0.1 µM).
CN(c1nccc(-c2cnn3ncccc23)n1)C1CC1 gave a remaining binding of 100% (binding; 1 µM).
The remaining binding of Cc1cnc(Nc2ccc(C(=O)N3CCC(N4CCCC4)CC3)cc2)nc1-c1cc2ccccc2s1 is reported as 75% (binding; competition with immobilised ligand; 1 µM).
CCCCN(CCCC)C(=O)CN1C[C@H](c2cc(OC)c3c(c2)OCO3)[C@@H](C(=O)O)[C@@H]1CC(C)(C)CCC has a remaining binding of 100% (cell-free assay; competition with immobilised ligand; 1 µM).
C[C@H]1CCN(c2nccc(-c3cnn4ncccc34)n2)C1 has a remaining binding of 83% (binding; 1 µM).
With Cc1cc(NC(=O)c2cccc(S(F)(F)(F)(F)F)c2)cc(-n2ccn3nc(-c4cccnc4)cc23)c1 the remaining binding was 95.6% (cell-free assay; competition with immobilised ligand; 1 µM).
CN(C)c1nccc(-c2cnc3ncccn23)n1 has a remaining binding of 82% (binding; 1 µM).
CNC(=O)c1ccc(Nc2ncc(C(F)(F)F)c(NCc3nccnc3N(C)S(C)(=O)=O)n2)cc1 gave a remaining binding of 93% (cell-free assay; competition with immobilised ligand; 0.1 µM).
The remaining binding of CCN1CCN(Cc2ccc(C(=O)Nc3ccc(C)c(Oc4ccc5c(c4)CC(=O)N5)c3)cc2C(F)(F)F)CC1 is reported as 100% (binding; competition with immobilised ligand; 1 µM).
O=C(NCCCN1CCOCC1)c1ccc(Nc2ncc(Cl)c(-c3ccc(Cl)s3)n2)cc1 gave a remaining binding of 100% (binding; competition with immobilised ligand; 1 µM).
CN(C)c1nccc(-c2cnn3ncccc23)n1 gave a remaining binding of 81% (binding; 1 µM).
For Cn1nc(C(=O)NCc2ccc(C(=O)O)cc2)cc1-c1ccc2[nH]ccc2c1, the remaining binding was 91% (cell-free assay; competition with immobilised ligand; 0.1 µM).
For O=C(NCCCN1CCOCC1)c1ccc(Nc2nccc(-c3cc4ccccc4s3)n2)cc1, the remaining binding was 85% (binding; competition with immobilised ligand; 1 µM).
